# Assay results collected from several papers.
# Organism: Aspergillus fumigatus
# Effect on: microbial growth
SMILES,method,strain,tested at,quantity,result
C[C@@H]1[C@H](O)[C@@H](C)/C=C/C=C/C=C/C=C/C=C/C=C/C=C/[C@H](O[C@@H]2O[C@H](C)[C@@H](O)[C@H](N)[C@@H]2O)C[C@@H]2O[C@](O)(C[C@@H](O)C[C@@H](O)[C@H](O)CC[C@@H](O)C[C@@H](O)CC(=O)O[C@H]1C)C[C@H](O)[C@H]2C(=O)O,,ATCC204305,,IC50,860 nM
C=CCCCCCCCCCCCC(O)CC(O)CO (stereo not shown),resazurin,ATCC204305,,IC50,> 200 µg/mL
CC1=NN(CNC(=O)c2ccccn2)C(=O)C1=NNn1c(-c2ccccc2)nc2ccccc2c1=O,broth dilution,,,MIC,104 µM
Clc1ccccc1C(c1ccccc1)(c1ccccc1)n1ccnc1,disc diffusion,,20000 µg/mL,inhibition zone,22 mm
C[C@@H]1[C@H](O)[C@@H](C)/C=C/C=C/C=C/C=C/C=C/C=C/C=C/[C@H](O[C@@H]2O[C@H](C)[C@@H](O)[C@H](N)[C@@H]2O)C[C@@H]2O[C@](O)(C[C@@H](O)C[C@@H](O)[C@H](O)CC[C@@H](O)C[C@@H](O)CC(=O)O[C@H]1C)C[C@H](O)[C@H]2C(=O)O,broth dilution,MF5668,,MIC,0.5 µg/mL
O=C1NN=C(N=Cc2ccc(O)c(O)c2)C1=NNn1c(-c2ccccc2)nc2ccccc2c1=O,broth dilution,,,MIC,53.5 µM
CCCCCCCCCCCCCC(O)CC(O)CO (stereo not shown),resazurin,ATCC204305,,IC50,> 200 µg/mL
CC1=NN(CNC(=O)c2ccccc2)C(=O)C1=NNn1c(-c2ccccc2)nc2ccccc2c1=O,broth dilution,,,MIC,104 µM
OC(Cn1cncn1)(Cn1cncn1)c1ccc(F)cc1F,broth dilution,MF5668,,MIC,> 128 µg/mL
C#CCCCCCCCCCCCC(O)CC(O)CO (stereo not shown),resazurin,ATCC204305,,IC50,> 200 µg/mL
